According to ChEMBL document CHEMBL5260844, “Optimization of PDE3A Modulators for SLFN12-Dependent Cancer Cell Killing” (ACS Med Chem Lett, 2019):
The source made the active and inactive calls. The rule behind the calls is not given here.

Experiments:
HeLa = assay: Cytotoxicity against human HeLa cells assessed as cell growth inhibition measured after 48 hrs by […] reagent based assay; assay type: functional
A549 = assay: Cytotoxicity against human A549 cells assessed as cell growth inhibition upto 10 uM measured after 3 days by […] reagent based assay; settings: time 72.0 hrs
SK-MEL3 = assay: Cytotoxicity against human SK-MEL3 cells assessed as cell growth inhibition upto 10 uM measured after 48 hrs by […] reagent based assay; assay type: functional; settings: SK-MEL3, 48 h
[1] = target: cGMP-inhibited 3',5'-cyclic phosphodiesterase 3A (Homo sapiens, UniProt Q14432); assay: Inhibition of human N-terminal His-GST-tagged recombinant PDE3A (669-end residues) using fluorescent labelled cAMP as substrate
Sequence of cGMP-inhibited 3',5'-cyclic phosphodiesterase 3A (Q14432 whole entry): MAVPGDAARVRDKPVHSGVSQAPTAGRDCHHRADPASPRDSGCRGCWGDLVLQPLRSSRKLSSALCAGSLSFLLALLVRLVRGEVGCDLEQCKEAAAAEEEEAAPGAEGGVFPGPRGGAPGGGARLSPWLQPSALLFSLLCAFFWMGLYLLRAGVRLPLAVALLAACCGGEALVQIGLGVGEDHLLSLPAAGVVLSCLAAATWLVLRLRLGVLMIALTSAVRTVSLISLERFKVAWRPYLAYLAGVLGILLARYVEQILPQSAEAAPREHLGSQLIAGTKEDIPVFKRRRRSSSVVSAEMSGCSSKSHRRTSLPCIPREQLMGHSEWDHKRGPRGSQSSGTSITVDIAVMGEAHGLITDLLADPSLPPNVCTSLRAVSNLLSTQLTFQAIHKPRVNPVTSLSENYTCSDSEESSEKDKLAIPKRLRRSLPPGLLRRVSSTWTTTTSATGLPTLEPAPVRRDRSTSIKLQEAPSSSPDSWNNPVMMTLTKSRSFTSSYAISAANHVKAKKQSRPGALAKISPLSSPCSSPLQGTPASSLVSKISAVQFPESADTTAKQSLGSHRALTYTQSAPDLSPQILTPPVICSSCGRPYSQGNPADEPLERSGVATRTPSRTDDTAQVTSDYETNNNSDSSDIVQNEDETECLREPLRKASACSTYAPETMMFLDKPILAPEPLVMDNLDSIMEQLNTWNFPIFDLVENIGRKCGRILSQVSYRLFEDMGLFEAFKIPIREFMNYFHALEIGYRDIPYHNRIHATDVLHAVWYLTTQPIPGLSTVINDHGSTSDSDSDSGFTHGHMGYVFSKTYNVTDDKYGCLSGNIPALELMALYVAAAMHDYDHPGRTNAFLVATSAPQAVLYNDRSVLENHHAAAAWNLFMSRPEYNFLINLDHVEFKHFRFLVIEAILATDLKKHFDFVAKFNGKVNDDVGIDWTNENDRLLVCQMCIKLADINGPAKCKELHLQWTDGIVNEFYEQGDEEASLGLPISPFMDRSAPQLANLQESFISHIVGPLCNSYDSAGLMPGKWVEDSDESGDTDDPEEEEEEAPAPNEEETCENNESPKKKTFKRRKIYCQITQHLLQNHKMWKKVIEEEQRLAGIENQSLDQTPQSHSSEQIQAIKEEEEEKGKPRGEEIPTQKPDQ

[2] = target: cGMP-inhibited 3',5'-cyclic phosphodiesterase 3B (Homo sapiens, UniProt Q13370); assay: Inhibition of human recombinant PDE3B
Sequence of cGMP-inhibited 3',5'-cyclic phosphodiesterase 3B (Q13370 whole entry): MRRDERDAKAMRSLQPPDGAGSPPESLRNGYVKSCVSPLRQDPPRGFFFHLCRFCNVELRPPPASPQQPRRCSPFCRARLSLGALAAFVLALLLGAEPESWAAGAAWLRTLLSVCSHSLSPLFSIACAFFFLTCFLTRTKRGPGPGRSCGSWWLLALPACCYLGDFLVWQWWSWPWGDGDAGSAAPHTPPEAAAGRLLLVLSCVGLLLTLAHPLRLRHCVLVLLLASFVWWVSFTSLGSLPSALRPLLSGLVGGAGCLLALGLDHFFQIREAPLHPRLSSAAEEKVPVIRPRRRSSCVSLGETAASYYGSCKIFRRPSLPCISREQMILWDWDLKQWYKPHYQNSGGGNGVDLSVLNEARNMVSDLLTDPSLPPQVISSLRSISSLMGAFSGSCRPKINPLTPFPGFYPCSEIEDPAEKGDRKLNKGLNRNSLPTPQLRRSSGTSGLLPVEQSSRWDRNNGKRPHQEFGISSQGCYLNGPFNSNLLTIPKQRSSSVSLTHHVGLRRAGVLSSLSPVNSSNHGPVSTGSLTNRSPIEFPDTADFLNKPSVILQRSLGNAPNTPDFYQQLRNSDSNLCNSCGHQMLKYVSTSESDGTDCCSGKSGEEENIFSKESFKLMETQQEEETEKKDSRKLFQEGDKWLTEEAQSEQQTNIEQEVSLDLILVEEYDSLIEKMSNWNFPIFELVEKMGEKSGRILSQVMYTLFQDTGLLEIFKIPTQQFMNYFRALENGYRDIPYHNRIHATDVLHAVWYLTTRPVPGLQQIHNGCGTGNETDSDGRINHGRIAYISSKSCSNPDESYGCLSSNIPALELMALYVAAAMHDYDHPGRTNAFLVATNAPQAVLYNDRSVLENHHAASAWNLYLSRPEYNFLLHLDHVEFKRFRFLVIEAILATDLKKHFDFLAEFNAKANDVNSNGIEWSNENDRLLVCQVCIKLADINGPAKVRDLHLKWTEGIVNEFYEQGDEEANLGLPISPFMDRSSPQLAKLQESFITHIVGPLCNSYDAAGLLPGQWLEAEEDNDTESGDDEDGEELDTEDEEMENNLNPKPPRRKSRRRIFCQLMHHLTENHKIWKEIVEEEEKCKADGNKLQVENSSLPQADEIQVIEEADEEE

[3] = Selectivity ratio, ratio of IC50 for human PDE3A to EC50 for cytotoxicity against human HeLa cells
[4] = Selectivity ratio, ratio of IC50 for human PDE3B to EC50 for cytotoxicity against human HeLa cells
HCT-116 = assay: Cytotoxicity against human HCT-116 cells assessed as cell growth inhibition upto 10 uM measured after 48 hrs by […] reagent based assay; assay type: functional
In short: (§1)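 Counterscreen viability assay in HCT116 colorectal cancer cells and IMR90 normal lung fibroblasts, run alongside DNMDP-sensitive lines.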

IMR-90 = assay: Cytotoxicity against human IMR-90 cells assessed as cell growth inhibition upto 10 uM measured after 48 hrs by […] reagent based assay; assay type: functional; in short: as §1
[5] = Microsomal stability in human liver microsomes assessed as parent compound remaining measured after 1 hr in presence of NADPH by UHPLC-MS analysis; assay type: ADME, Microsome; settings: read-out: Stability
In short: (§2)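 Test compound incubated with human or mouse liver microsomes. Percent remaining at 1 h reported as the average of three values.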

[6] = Microsomal stability in mouse liver microsomes assessed as parent compound remaining at 1 uM measured after 1 hr in presence of NADPH by UHPLC-MS analysis; assay type: ADME, Microsome; settings: read-out: Stability; in short: as §2
[7] = Plasma protein binding in human incubated for 5 hrs by UPLC-MS method; assay type: ADME, cell-free; settings: read-out: PPB (converted)
In short: (§3)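 Plasma protein binding, human and mouse, reported as % bound, average of three values.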

[8] = Plasma protein binding in mouse incubated for 5 hrs by UPLC-MS method; assay type: ADME, cell-free; settings: read-out: PPB (converted); in short: as §3
[9] = Stability in human plasma assessed as parent compound remaining after 5 hrs; assay type: ADME, cell-free; settings: read-out: Stability
In short: (§4)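 Human or mouse plasma incubation. Percent parent remaining at 5 h, average of three values.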

[10] = Stability in mouse plasma assessed as parent compound remaining after 5 hrs; assay type: ADME, cell-free; settings: read-out: Stability; in short: as §4

SMILES	EC50 (HeLa) [nM]	Activity (A549)	other results
C[C@@H]1CC(=O)NN=C1c1ccc(N2CCOCC2)cc1	13	inactive	–
C[C@@H]1CC(=O)NN=C1c1ccc(N2CCN(C)CC2)cc1	310	inactive	EC50 (SK-MEL3): 684 nM; IC50 [1]: 2000 nM; IC50 [2]: 3500 nM; Ratio IC50/EC50 [3]: 2.4; Ratio IC50/EC50 [4]: 2.4
C[C@H]1CC(=O)NN=C1c1ccc(N2CCOCC2)c(F)c1	> 1000	inactive	Activity (HCT-116): inactive; Activity (IMR-90): inactive
C[C@@H]1CC(=O)NN=C1c1ccc(F)c(F)c1	22	inactive	Activity (HCT-116): inactive; Activity (IMR-90): inactive
C[C@@H]1CC(=O)NN=C1c1ccc(N)cc1	> 1000	inactive	–
C[C@@H]1CC(=O)NN=C1c1ccc(-c2cncnc2)cc1	13	inactive	Activity (HCT-116): inactive; Activity (IMR-90): inactive; remaining at 1 h [5]: 83%; remaining at 1 h, 1 µM [6]: 105%; fraction unbound at 5 h [7]: 0.44; fraction unbound at 5 h [8]: 0.46; remaining at 5 h [9]: 104%; remaining at 5 h [10]: 108%
CC(=O)Nc1ccc(C2=NNC(=O)C[C@H]2C)cc1	> 1000	inactive	IC50 [1]: 24 nM; IC50 [2]: 16 nM
CC(=O)Nc1ccc(C2=NNC(=O)C[C@H]2C)cc1Cl	24	inactive	EC50 (SK-MEL3): 31 nM; IC50 [1]: 8 nM; IC50 [2]: 10 nM; Ratio IC50/EC50 [3]: 0.38; Ratio IC50/EC50 [4]: 0.38
C#Cc1cc(C2=NNC(=O)C[C@H]2C)ccc1NC(C)=O	65	inactive	–
CCNc1ccc(C2=NNC(=O)C[C@H]2C)cc1[N+](=O)[O-]	1.1	inactive	–
C[C@@H]1CC(=O)NN=C1c1ccc(I)cc1	7.1	inactive	–
C[C@@H]1CC(=O)NN=C1c1ccc(Cl)cc1	33	inactive	EC50 (SK-MEL3): 29 nM; Activity (HCT-116): inactive; Activity (IMR-90): inactive; remaining at 1 h [5]: 81%; remaining at 1 h, 1 µM [6]: 92%; fraction unbound at 5 h [7]: 0.13; fraction unbound at 5 h [8]: 0.19; remaining at 5 h [9]: 93%; remaining at 5 h [10]: 86%
C[C@@H]1CC(=O)NN=C1c1ccc(C2CCCCC2)cc1	7.7	inactive	Activity (HCT-116): inactive; Activity (IMR-90): inactive
CCN(CC)c1ccc(C2=NNC(=O)CC2C)cc1NC(C)=O (stereo unspecified)	> 1000	inactive	–
CCNc1ccc(C2=NNC(=O)C[C@H]2C)cc1	71	inactive	–
CCN(CC)c1ccc(C2=NNC(=O)C[C@H]2C)cc1	3.3	inactive	–
CCN(CC)c1ccc(C2=NNC(=O)CC2C)cc1 (racemic)	8.8	inactive	remaining at 1 h [5]: 89%; remaining at 1 h, 1 µM [6]: 26%; fraction unbound at 5 h [7]: 0.1; fraction unbound at 5 h [8]: 0.1; remaining at 5 h [9]: 104%; remaining at 5 h [10]: 96%
CCN(CC)c1ccc(C2=NNC(=O)CC2C)cc1N (stereo unspecified)	240	inactive	–
CCN1N=C(c2ccc(N(CC)CC)c([N+](=O)[O-])c2)C(C)CC1=O (racemic)	> 1000	inactive	Activity (HCT-116): inactive; Activity (IMR-90): inactive
CC1CC(=O)NN=C1c1ccc(F)c(F)c1 (racemic)	64	inactive	remaining at 1 h [5]: 108%; remaining at 1 h, 1 µM [6]: 82%; fraction unbound at 5 h [7]: 0.44; fraction unbound at 5 h [8]: 0.48; remaining at 5 h [9]: 93%; remaining at 5 h [10]: 96%

SMILES	EC50 (HeLa) [nM]	Activity (A549)	other results
Cc1nc2cc(C3=NNC(=O)C[C@H]3C)ccc2[nH]1	> 1000	inactive	–
CC(=O)Nc1ccc(C2=NNC(=O)C[C@H]2C)cc1N	> 1000	inactive	–
C[C@@H]1CC(=O)NN=C1c1ccc(Cl)c(Cl)c1	4.5	inactive	EC50 (SK-MEL3): 5.6 nM; IC50 [1]: 8 nM; IC50 [2]: 14 nM; Ratio IC50/EC50 [3]: 2.4; Ratio IC50/EC50 [4]: 2.4
CC1(C)C(=O)NN=C1c1ccc(N2CCOCC2)cc1	> 1000	inactive	–
CC(=O)Nc1ccc(C2=NNC(=O)C[C@H]2C)cc1C(C)=O	130	inactive	–
C[C@@H]1CC(=O)NN=C1c1ccc(F)cc1	410	inactive	–
CCN(CC)c1ccc(C2=NNC(=O)C2(C)C)cc1	> 1000	inactive	–
CCCc1ccc(C2=NNC(=O)C[C@H]2C)cc1	16	inactive	–
CC1CC(=O)NN=C1c1ccc(N2CCOCC2)c(F)c1 (racemic)	2.8	inactive	remaining at 1 h [5]: 109%; remaining at 1 h, 1 µM [6]: 102%; fraction unbound at 5 h [7]: 0.43; fraction unbound at 5 h [8]: 0.45; remaining at 5 h [9]: 80%; remaining at 5 h [10]: 101%
C[C@@H]1CC(=O)NN=C1c1ccc(N2CCOCC2)c(Cl)c1	4.5	inactive	–
C[C@H]1CC(=O)NN=C1c1ccc(F)c(F)c1	> 1000	inactive	–
C/C=C/c1ccc(C2=NNC(=O)C[C@H]2C)cc1	8.8	inactive	–
C[C@@H]1CC(=O)NN=C1c1ccc(-n2cnnc2)cc1	> 1000	inactive	–
C[C@@H]1CC(=O)NN=C1c1ccc(C2=CCCCC2)cc1	2.2	inactive	–
CCN(CC)c1ccc(C2=NNC(=O)C[C@H]2C)cc1[N+](=O)[O-]	3.8	inactive	–
CC1CC(=O)NN=C1c1ccc(N2CCOCC2)cc1 (racemic)	36	inactive	EC50 (SK-MEL3): 11 nM; Activity (HCT-116): inactive; Activity (IMR-90): inactive; IC50 [1]: 120 nM; IC50 [2]: 260 nM; Ratio IC50/EC50 [3]: 2.4; Ratio IC50/EC50 [4]: 2.4; remaining at 1 h [5]: 94%; remaining at 1 h, 1 µM [6]: 99%; fraction unbound at 5 h [7]: 0.53; fraction unbound at 5 h [8]: 0.58; remaining at 5 h [9]: 87%; remaining at 5 h [10]: 105%
CC(=O)Nc1ccc(C2=NNC(=O)C[C@H]2C)cc1[N+](=O)[O-]	4.9	inactive	EC50 (SK-MEL3): 4.2 nM; Activity (HCT-116): inactive; Activity (IMR-90): inactive
CC(=O)Nc1ccc(C2=NNC(=O)C[C@H]2C)cc1Br	21	inactive	–
CC1(C)C(=O)NN=C1c1ccc(Cl)cc1	> 1000	inactive	–
CC1(C)C(=O)NN=C1c1ccc(N)cc1	> 1000	inactive	–
